Reference: ChEMBL document CHEMBL1154352, “Toll-like receptor 7 selective synthetic oligoribonucleotide agonists: synthesis and structure-activity relationship studies” (J Med Chem, 2009)
Activity calls are given as the source filed them. The calls are words filed in the database; no cut-off is given here.

Legend:
[1] = target: T1, Toll-like receptor 8 (Homo sapiens) (UniProt Q9NR97); assay: Activation of human TLR8 expressed in HEK293XL assessed as induction of NF-kappaB activity by reporter gene assay
T1 sequence (whole entry): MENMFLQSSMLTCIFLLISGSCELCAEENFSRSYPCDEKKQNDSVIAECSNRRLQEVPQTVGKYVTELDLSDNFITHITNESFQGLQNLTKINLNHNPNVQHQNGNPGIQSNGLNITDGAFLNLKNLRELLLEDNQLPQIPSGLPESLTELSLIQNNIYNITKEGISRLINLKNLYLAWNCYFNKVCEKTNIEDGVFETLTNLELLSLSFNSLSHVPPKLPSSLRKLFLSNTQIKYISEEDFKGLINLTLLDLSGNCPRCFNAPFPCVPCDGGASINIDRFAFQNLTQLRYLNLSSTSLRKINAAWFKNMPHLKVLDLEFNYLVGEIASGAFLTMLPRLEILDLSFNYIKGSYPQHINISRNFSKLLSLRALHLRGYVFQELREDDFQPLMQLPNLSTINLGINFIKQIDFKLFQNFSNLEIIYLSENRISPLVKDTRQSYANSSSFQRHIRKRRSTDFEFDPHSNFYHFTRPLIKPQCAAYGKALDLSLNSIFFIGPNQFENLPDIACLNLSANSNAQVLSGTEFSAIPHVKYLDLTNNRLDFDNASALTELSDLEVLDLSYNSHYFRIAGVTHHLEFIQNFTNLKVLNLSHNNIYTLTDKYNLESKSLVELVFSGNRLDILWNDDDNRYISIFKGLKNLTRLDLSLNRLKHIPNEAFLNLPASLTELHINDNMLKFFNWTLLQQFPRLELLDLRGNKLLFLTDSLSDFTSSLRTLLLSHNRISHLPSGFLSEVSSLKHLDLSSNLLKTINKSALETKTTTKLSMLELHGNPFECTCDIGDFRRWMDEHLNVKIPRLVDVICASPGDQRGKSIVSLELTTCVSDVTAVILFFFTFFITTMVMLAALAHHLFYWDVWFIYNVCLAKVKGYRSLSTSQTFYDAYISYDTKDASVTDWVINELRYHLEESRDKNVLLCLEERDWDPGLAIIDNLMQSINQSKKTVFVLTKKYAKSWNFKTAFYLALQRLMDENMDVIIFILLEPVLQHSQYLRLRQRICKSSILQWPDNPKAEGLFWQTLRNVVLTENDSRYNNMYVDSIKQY
How it was run: (§1)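 HEK293 cells stably expressing human TLR7 or TLR8, transiently transfected with SEAP reporter plasmid; medium replaced, SIMRA compounds added, 18 h incubation. Supernatant SEAP measured by QuantiBlue; expressed as fold increase in NF-κB activity over PBS control. Tabulated data at 50 μg/mL, representative of three independent experiments.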

Homo sapiens = species on record: Homo sapiens; assay: Ratio of human TLR7 activity to human TLR8 activity
How it was run: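 TLR7/TLR8 ratio computed from fold NF-κB (SEAP reporter) activation in HEK293 cells stably expressing human TLR7 versus TLR8, compounds at 50 μg/mL, 18 h exposure; representative of three independent experiments.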

[2] = target: T2, Toll-like receptor 7 (Homo sapiens) (UniProt Q9NYK1); assay: Activation of human TLR7 expressed in HEK293XL assessed as induction of NF-kappaB activity by reporter gene assay; how it was run: as §1
T2 sequence (whole entry): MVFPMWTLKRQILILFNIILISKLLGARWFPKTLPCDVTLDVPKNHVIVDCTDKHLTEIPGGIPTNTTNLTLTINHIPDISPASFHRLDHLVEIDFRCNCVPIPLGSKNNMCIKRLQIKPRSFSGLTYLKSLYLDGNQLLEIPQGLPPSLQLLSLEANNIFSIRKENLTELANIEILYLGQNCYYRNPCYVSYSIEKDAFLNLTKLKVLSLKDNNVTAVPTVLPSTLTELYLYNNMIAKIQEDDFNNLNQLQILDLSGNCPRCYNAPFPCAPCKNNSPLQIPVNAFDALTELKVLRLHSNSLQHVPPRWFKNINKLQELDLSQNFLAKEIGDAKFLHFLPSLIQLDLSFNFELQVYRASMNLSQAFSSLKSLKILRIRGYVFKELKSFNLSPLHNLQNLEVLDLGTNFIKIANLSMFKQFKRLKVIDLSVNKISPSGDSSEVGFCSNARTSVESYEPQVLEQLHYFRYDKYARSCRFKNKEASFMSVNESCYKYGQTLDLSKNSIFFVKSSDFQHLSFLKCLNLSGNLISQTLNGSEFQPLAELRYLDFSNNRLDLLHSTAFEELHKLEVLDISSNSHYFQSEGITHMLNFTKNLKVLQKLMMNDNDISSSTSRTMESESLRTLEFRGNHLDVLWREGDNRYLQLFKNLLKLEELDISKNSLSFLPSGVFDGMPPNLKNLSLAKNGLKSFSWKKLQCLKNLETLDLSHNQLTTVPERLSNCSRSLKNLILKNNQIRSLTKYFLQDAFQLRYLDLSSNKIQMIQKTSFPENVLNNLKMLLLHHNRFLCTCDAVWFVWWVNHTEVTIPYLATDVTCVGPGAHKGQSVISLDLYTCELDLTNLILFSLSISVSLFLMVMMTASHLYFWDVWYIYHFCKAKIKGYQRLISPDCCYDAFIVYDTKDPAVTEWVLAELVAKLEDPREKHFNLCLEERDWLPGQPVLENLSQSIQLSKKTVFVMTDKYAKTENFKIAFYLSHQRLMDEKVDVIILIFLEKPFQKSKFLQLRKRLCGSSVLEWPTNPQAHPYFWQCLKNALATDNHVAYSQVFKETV

| Structure (SMILES) | Activity [1] | Activity (Homo sapiens) | Activity [2] |
| --- | --- | --- | --- |
| Nc1ccn([C@@H]2O[C@H](COP(=O)(S)O[C@H]3[C@@H](O)[C@H](n4cnc5c(N)ncnc54)O[C@@H]3CO)[C@@H](OP(=O)(S)OC[C@H]3O[C@@H](n4ccc(=O)[nH]c4=O)[C@H](O)[C@@H]3OP(=O)(S)OC[C@H]3O[C@@H](n4ccc(=O)[nH]c4=O)[C@H](O)[C@@H]3OP(=O)(S)OC[C@H]3O[C@@H](n4cnc5c(=O)[nH]c(N)nc54)[C@H](O)[C@@H]3OP(=O)(S)OC[C@H]3O[C@@H](n4cnc5c(N)ncnc54)[C@H](O)[C@@H]3OP(=O)(S)OC[C@H]3O[C@@H](n4ccc(N)nc4=O)[C@H](O)[C@@H]3OP(=O)(S)OC[C@H]3O[C@@H](n4cnc5c(=O)[nH]c(N)nc54)[C@H](O)[C@@H]3OP(=O)(S)OC[C@H]3O[C@@H](n4cnc5c(N)ncnc54)[C@H](O)[C@@H]3OP(=O)(S)OC[C@H]3O[C@@H](n4ccc(=O)[nH]c4=O)[C@H](O)[C@@H]3OP(=O)(S)OC[C@H]3O[C@@H](n4ccc(=O)[nH]c4=O)[C@H](O)[C@@H]3OP(=O)(S)OCC(O)COP(=O)(S)O[C@H]3[C@@H](O)[C@H](n4ccc(=O)[nH]c4=O)O[C@@H]3COP(=O)(S)O[C@H]3[C@@H](O)[C@H](n4ccc(=O)[nH]c4=O)O[C@@H]3COP(=O)(S)O[C@H]3[C@@H](O)[C@H](n4cnc5c(N)ncnc54)O[C@@H]3COP(=O)(S)O[C@H]3[C@@H](O)[C@H](n4cnc5c(=O)[nH]c(N)nc54)O[C@@H]3COP(=O)(S)O[C@H]3[C@@H](O)[C@H](n4ccc(N)nc4=O)O[C@@H]3COP(=O)(S)O[C@H]3[C@@H](O)[C@H](n4cnc5c(N)ncnc54)O[C@@H]3COP(=O)(S)O[C@H]3[C@@H](O)[C@H](n4cnc5c(=O)[nH]c(N)nc54)O[C@@H]3COP(=O)(S)O[C@H]3[C@@H](O)[C@H](n4ccc(=O)[nH]c4=O)O[C@@H]3COP(=O)(S)O[C@H]3[C@@H](O)[C@H](n4ccc(=O)[nH]c4=O)O[C@@H]3COP(=O)(S)O[C@H]3[C@@H](O)[C@H](n4ccc(N)nc4=O)O[C@@H]3COP(=O)(S)O[C@H]3[C@@H](O)[C@H](n4cnc5c(N)ncnc54)O[C@@H]3CO)[C@H]2O)c(=O)n1 (stereo partly specified) | inactive | Dose-dependent effect | inactive |
| Nc1ccn([C@@H]2O[C@H](COP(=O)(S)O[C@H]3[C@@H](O)[C@H](n4cnc5c(N)ncnc54)O[C@@H]3CO)[C@@H](OP(=O)(S)OC[C@H]3O[C@@H](n4ccc(=O)[nH]c4=O)[C@H](O)[C@@H]3OP(=O)(S)OC[C@H]3O[C@@H](n4ccc(=O)[nH]c4=O)[C@H](O)[C@@H]3OP(=O)(S)OC[C@H]3O[C@@H](n4ccc5c(=O)[nH]c(N)nc54)[C@H](O)[C@@H]3OP(=O)(S)OC[C@H]3O[C@@H](n4cnc5c(N)ncnc54)[C@H](O)[C@@H]3OP(=O)(S)OC[C@H]3O[C@@H](n4cnc5c(N)ncnc54)[C@H](O)[C@@H]3OP(=O)(S)OC[C@H]3O[C@@H](n4cnc5c(=O)[nH]c(N)nc54)[C@H](O)[C@@H]3OP(=O)(S)OC[C@H]3O[C@@H](n4ccc(N)nc4=O)[C@H](O)[C@@H]3OP(=O)(S)OC[C@H]3O[C@@H](n4ccc(=O)[nH]c4=O)[C@H](O)[C@@H]3OP(=O)(S)OC[C@H]3O[C@@H](n4ccc(=O)[nH]c4=O)[C@H](O)[C@@H]3OP(=O)(S)OCC(O)COP(=O)(S)O[C@H]3[C@@H](O)[C@H](n4ccc(=O)[nH]c4=O)O[C@@H]3COP(=O)(S)O[C@H]3[C@@H](O)[C@H](n4ccc(=O)[nH]c4=O)O[C@@H]3COP(=O)(S)O[C@H]3[C@@H](O)[C@H](n4ccc(N)nc4=O)O[C@@H]3COP(=O)(S)O[C@H]3[C@@H](O)[C@H](n4cnc5c(=O)[nH]c(N)nc54)O[C@@H]3COP(=O)(S)O[C@H]3[C@@H](O)[C@H](n4cnc5c(N)ncnc54)O[C@@H]3COP(=O)(S)O[C@H]3[C@@H](O)[C@H](n4cnc5c(N)ncnc54)O[C@@H]3COP(=O)(S)O[C@H]3[C@@H](O)[C@H](n4cnc5c(=O)[nH]c(N)nc54)O[C@@H]3COP(=O)(S)O[C@H]3[C@@H](O)[C@H](n4ccc(=O)[nH]c4=O)O[C@@H]3COP(=O)(S)O[C@H]3[C@@H](O)[C@H](n4ccc(=O)[nH]c4=O)O[C@@H]3COP(=O)(S)O[C@H]3[C@@H](O)[C@H](n4ccc(N)nc4=O)O[C@@H]3COP(=O)(S)O[C@H]3[C@@H](O)[C@H](n4cnc5c(N)ncnc54)O[C@@H]3CO)[C@H]2O)c(=O)n1 (stereo partly specified) | inactive | Dose-dependent effect | inactive |
